Experimental data taken from ChEMBL document CHEMBL1122432, “Some adenine and adenosine methylene-bridged estrogens” (J Med Chem, 1983).

Experiments:
[1] = target: T1, Sulfotransferase 1E1 (Bos taurus, UniProt P19217); experiment: Inhibition of bovine estrogen sulfotransferase by the compound
T1 sequence (P19217 whole entry): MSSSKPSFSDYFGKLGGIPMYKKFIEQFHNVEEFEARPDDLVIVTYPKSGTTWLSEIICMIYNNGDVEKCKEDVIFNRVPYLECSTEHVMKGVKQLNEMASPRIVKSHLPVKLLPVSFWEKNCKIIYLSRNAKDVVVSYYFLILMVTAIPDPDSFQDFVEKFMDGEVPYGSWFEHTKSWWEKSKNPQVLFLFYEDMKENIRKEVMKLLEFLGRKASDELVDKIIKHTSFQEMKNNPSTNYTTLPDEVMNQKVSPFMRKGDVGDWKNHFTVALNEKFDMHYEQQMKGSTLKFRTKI
Method in brief: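 Inhibitor was present at a fixed concentration in 90% aqueous Me2SO. Ki values were derived with relationships for competitive inhibitors.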

[2] = test system: P388; experiment: (§1) Concentration required for 50% Inhibition of P388 murine leukemia cells; format: functional, Mus musculus
Method in brief: (§2)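 Exponentially growing P388 murine leukemia cells were kept in medium with 10% horse serum and 1 μM mercaptoethanol. They were exposed to graded drug levels, and total cell numbers were counted 24 h later. IC50 is the concentration inhibiting growth by 50% over the test period.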

[3] = test system: MCF7; experiment: Concentration required for 30% Inhibition of human breast cancer cell line MCF-7; format: functional
Method in brief: (§3)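 Human breast cancer cells were grown in glass vials in medium with 5% calf serum and treated in log phase. Compounds were dissolved in Me2SO and diluted in medium to a final solvent concentration of at most 0.2%. Growth was followed over 2-3 days, or 5 days where noted. IC30 and IC50 are the concentrations giving 30% and 50% growth inhibition. Values average two or more experiments.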

[4] = test system: MCF7; experiment: Concentration required for 50% Inhibition of human breast cancer cell line MCF-7; format: functional; settings: read-out: ID50 (the source's name); method in brief: as §3
[5] = test system: MCF7; experiment: Inhibition of human breast cancer cell line MCF-7; format: functional; settings: for IC50: read-out: ID50 (the source's name)
Method in brief: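 MCF-7 breast cancer cells were grown in sterile glass scintillation vials in medium with 5% calf serum and treated in log phase. Compounds were dissolved in Me₂SO and diluted in medium, with final solvent ≤0.2%. Growth was measured over 2-3 days, or 5 days where footnoted. IC₃₀/IC₅₀ is the concentration inhibiting growth by 30/50% over the test period, averaged from two or more experiments.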

[6] = test system: MCF7; experiment: Concentration required for 30% Inhibition of human breast cancer cell line MCF-7; NA means no inhibition at -20 concentration; format: functional, cell-based; method in brief: as §3
[7] = test system: P388; experiment: as §1; format: functional; settings: Mus musculus, read-out: ID50 (the source's name); method in brief: as §2

Q: `C[C@]12CC[C@@H]3c4ccc(OP(=O)(O)OP(=O)(O)OC[C@H]5O[C@@H](n6c(Br)nc7c(N)ncnc76)[C@H](O)[C@@H]5OP(=O)(O)O)cc4CC[C@H]3[C@@H]1CCC2=O` was tested. Which Ki [1] did it give?
A: Its Ki is 0.25 µM.

Q: For `C[C@]12CC[C@@H]3c4ccc(OCCCCn5cnc6c(N)ncnc65)c([N+](=O)[O-])c4CC[C@H]3[C@@H]1CCC2=O`, which ID50 [2] is on record?
A: Its ID50 is 5 µM.

Q: And the ID30 [3]?
A: Its ID30 is 2.1 µM.

Q: And the Ki [1]?
A: Its Ki is 140 µM.

Q: What about the IC50 [4] of the same compound?
A: The IC50 was 4 µM.

Q: What does the source list for `O=c1[nH]cc(F)c(=O)[nH]1` [FLUOROURACIL]?
A: ID30 [5]: 0.2 µM; IC50 [5]: 0.3 µM

Q: Which ID30 [6] does the source give for `C[C@]12CC[C@@H]3c4ccc(OCCCn5cnc6c(N)ncnc65)cc4CC[C@H]3[C@@H]1CCC2=O` here?
A: The ID30 was “Not Active”.

Q: What about the Ki [1] of the same compound?
A: Its Ki is 1000 µM.

Q: Which results are given for `C[C@]12CC[C@@H]3c4ccc(OCCCOC[C@H]5OC(n6cnc7c(N)ncnc76)[C@H](O)[C@@H]5O)c([N+](=O)[O-])c4CC[C@H]3[C@@H]1CCC2=O` (stereo not given in full)?
A: ID30 [3]: 3.6 µM; IC50 [7]: 15 µM; Ki [1]: 84 µM; IC50 [4]: 6.4 µM

Q: For `C[C@]12CC[C@@H]3c4ccc(OCCOC[C@H]5OC(n6cnc7c(N)ncnc76)[C@H](O)[C@@H]5O)c([N+](=O)[O-])c4CC[C@H]3[C@@H]1CCC2=O` (stereo not given in full), which ID30 [3] is on record?
A: The ID30 was 11 µM.

Q: And the IC50 [7]?
A: Its IC50 is 70 µM.

Q: What about the Ki [1] of the same compound?
A: Its Ki is 32 µM.

Q: And the IC50 [4]?
A: The IC50 was > 10 µM.

Q: Which results are given for `COc1ccc2c(c1[N+](=O)[O-])CC[C@@H]1[C@@H]2CC[C@]2(C)C(=O)CC[C@@H]12`?
A: ID30 [5]: >10 µM; IC50 [5]: > 10 µM

Q: With `C[C@]12CC[C@@H]3c4ccc(OCCCn5cnc6c(N)ncnc65)c([N+](=O)[O-])c4CC[C@H]3[C@@H]1CCC2=O` as the compound, how does the ID30 [6] read?
A: Its ID30 is “Not Active”.

Q: And the Ki [1]?
A: The Ki was 350 µM.

Q: With `C[C@]12CC[C@@H]3c4ccc(OCCn5cnc6c(N)ncnc65)c([N+](=O)[O-])c4CC[C@H]3[C@@H]1CCC2=O` as the compound, how does the ID30 [3] read?
A: The ID30 was 7.8 µM.

Q: What about the IC50 [7] of the same compound?
A: Its IC50 is 30 µM.

Q: And the Ki [1]?
A: Its Ki is 1000 µM.

Q: And the IC50 [4]?
A: The IC50 was 10 µM.
